From ChEMBL document CHEMBL5678815 (Clin Cancer Res, 2017) come the findings set out here.

The target of assay [1] is Casein kinase I isoform epsilon (Homo sapiens) (UniProt P49674). Nature of the assay: Inhibition of human CSNK1E assessed as remaining activity at 1 uM by ATP-competition binding assay relative to control. A digest of the protocol:
(§1)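 KINOMEscan ATP-site-dependent competition binding panel of 395 human kinases, with compound tested at 1 μM. Binding is reported as remaining signal relative to control.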

Assay [2] addresses Receptor tyrosine-protein kinase erbB-4 (Homo sapiens) (UniProt Q15303). Briefly: Inhibition of human ERBB4 assessed as remaining activity at 1 uM by ATP-competition binding assay relative to control. The procedure, abridged:
(§2)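 Single-point profiling at 1μM in an ATP-site-dependent competition binding assay across a panel of 395 human kinases, including mutant forms. The read-out is kinase binding signal in the presence of test agent, expressed as inhibition relative to the control signal. This screen assessed noncovalent binding interactions.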

In assay [3] the target is Serine/threonine-protein kinase PAK 3 (Homo sapiens) (UniProt O75914). Briefly: Inhibition of human PAK3 assessed as remaining activity at 1 uM by ATP-competition binding assay relative to control. A digest of the protocol: as §2
In a further assay the test system is Splenocyte. Briefly: In vivo inhibition of BCR signaling in female […] mouse assessed as CD69 expression at 1.3 mg/kg, po administered and measured after stimulation with anti-IgM for 18 h by flow cytometry analysis. It counts as functional, organism-based. A digest of the protocol: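 Female C57BL/6 mice (5 per group per dose) were gavaged orally at 0.1–30 mg/kg. At 3 h, splenocytes were stimulated with anti-mouse IgM 10 μg/mL for 18 h at 37°C, 5% CO2. After Fc block, cells were stained for CD19 and CD69 with 7-AAD viability dye; >5,000 gated CD19+ cells acquired by flow cytometry.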
For orientation: A flow cytometer gives signals particle by particle.

The target in assay [4] is Cyclin-dependent kinase 15 (Homo sapiens) (UniProt Q96Q40). Nature of the assay: Inhibition of human PFTAIRE2 assessed as remaining activity at 1 uM by ATP-competition binding assay relative to control. The procedure, abridged:
as §2

Assay [5] has as its target Serine/threonine-protein kinase Nek7 (Homo sapiens) (UniProt Q8TDX7). Nature of the assay: Inhibition of human NEK7 assessed as remaining activity at 1 uM by ATP-competition binding assay relative to control. A digest of the protocol: as §2
Assay [6] concerns the target Maternal embryonic leucine zipper kinase (Homo sapiens) (UniProt Q14680). Nature of the assay: Inhibition of human MELK assessed as remaining activity at 1 uM by ATP-competition binding assay relative to control. A digest of the protocol:
as §2

For assay [7], the target named is Dual specificity protein kinase CLK1 (Homo sapiens) (UniProt P49759). Nature of the assay: Inhibition of human CLK1 assessed as remaining activity at 1 uM by ATP-competition binding assay relative to control. The procedure, abridged:
as §1

The target in assay [8] is Serine/threonine-protein kinase B-raf (Homo sapiens) (UniProt P15056). Nature of the assay: Inhibition of human BRAF assessed as remaining activity at 1 uM by ATP-competition binding assay relative to control. A digest of the protocol:
as §1

The target in assay [9] is Serine/threonine-protein kinase pim-3 (Homo sapiens) (UniProt Q86V86). Nature of the assay: Inhibition of human PIM3 assessed as remaining activity at 1 uM by ATP-competition binding assay relative to control. The procedure, abridged: (§3)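 Single-concentration (1 μM) screen in an ATP-site-dependent competition binding assay (KINOMEscan, outsourced) covering 395 human kinases, mutants included. Non-covalent binding was read as the remaining signal relative to the control signal.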

Assay [10] concerns the target Protein kinase C eta type (Homo sapiens) (UniProt P24723). Nature of the assay: Inhibition of human PRKCH assessed as remaining activity at 1 uM by ATP-competition binding assay relative to control. The procedure, abridged:
as §3

Assay [11] deals with Dual specificity testis-specific protein kinase 1 (Homo sapiens) (UniProt Q15569). Briefly: Inhibition of human TESK1 assessed as remaining activity at 1 uM by ATP-competition binding assay relative to control. A digest of the protocol:
as §3

For assay [12], the target named is Mitogen-activated protein kinase kinase kinase 4 (Homo sapiens) (UniProt Q9Y6R4). Briefly: Inhibition of human MAP3K4 assessed as remaining activity at 1 uM by ATP-competition binding assay relative to control. The procedure, abridged: as §2
Assay [13] deals with Casein kinase I isoform gamma-3 (Homo sapiens) (UniProt Q9Y6M4). Briefly: Inhibition of human CSNK1G3 assessed as remaining activity at 1 uM by ATP-competition binding assay relative to control. The procedure, abridged: as §1

Calls of active or inactive are those of the source. No cut-off for these calls is given here.

Sequence of Dual specificity testis-specific protein kinase 1 (Homo sapiens) (Q15569 whole entry, looked up): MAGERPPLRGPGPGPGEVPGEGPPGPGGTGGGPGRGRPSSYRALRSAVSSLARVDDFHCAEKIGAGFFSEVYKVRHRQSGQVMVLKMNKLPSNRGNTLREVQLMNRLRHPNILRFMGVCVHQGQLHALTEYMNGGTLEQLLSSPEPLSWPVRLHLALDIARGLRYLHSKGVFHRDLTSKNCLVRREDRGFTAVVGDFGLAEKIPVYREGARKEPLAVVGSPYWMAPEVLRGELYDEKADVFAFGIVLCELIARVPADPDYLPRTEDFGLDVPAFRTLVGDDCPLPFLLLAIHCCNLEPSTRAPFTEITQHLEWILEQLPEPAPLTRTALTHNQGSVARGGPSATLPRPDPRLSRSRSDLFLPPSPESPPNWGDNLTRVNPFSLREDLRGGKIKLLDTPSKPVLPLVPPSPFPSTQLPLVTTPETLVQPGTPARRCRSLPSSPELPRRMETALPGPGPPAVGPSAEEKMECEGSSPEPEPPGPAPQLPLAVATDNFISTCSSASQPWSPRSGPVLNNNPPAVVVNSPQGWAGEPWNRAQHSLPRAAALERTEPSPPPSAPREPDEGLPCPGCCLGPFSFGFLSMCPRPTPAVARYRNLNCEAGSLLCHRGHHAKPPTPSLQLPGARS
Sequence of Dual specificity protein kinase CLK1 (Homo sapiens) (P49759 whole entry, looked up): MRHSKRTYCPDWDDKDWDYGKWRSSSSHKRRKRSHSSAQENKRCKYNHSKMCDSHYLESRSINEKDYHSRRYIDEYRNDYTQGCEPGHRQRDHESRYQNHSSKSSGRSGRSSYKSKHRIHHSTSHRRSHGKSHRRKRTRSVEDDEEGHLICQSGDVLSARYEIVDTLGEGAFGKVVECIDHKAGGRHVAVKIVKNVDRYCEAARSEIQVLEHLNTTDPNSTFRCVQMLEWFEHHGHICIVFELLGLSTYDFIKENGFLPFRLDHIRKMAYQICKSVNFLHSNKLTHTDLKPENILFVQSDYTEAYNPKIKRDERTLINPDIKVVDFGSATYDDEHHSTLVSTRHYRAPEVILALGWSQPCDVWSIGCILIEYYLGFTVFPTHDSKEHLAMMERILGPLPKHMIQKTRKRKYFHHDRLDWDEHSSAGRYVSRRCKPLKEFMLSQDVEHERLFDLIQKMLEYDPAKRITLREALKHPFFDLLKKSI
Sequence of Cyclin-dependent kinase 15 (Homo sapiens) (Q96Q40 whole entry): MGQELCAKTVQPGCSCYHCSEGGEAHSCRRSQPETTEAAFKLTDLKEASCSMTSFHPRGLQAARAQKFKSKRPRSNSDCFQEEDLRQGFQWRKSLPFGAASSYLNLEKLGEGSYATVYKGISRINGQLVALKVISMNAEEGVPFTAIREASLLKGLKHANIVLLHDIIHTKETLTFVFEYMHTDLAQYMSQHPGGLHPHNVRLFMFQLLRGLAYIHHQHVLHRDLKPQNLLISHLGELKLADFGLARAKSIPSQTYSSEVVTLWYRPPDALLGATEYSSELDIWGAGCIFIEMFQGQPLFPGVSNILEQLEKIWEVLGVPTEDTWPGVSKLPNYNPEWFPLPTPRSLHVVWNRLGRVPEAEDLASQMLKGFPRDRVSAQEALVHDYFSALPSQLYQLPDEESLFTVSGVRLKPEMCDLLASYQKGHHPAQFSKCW
Sequence of Protein kinase C eta type (Homo sapiens) (P24723 whole entry): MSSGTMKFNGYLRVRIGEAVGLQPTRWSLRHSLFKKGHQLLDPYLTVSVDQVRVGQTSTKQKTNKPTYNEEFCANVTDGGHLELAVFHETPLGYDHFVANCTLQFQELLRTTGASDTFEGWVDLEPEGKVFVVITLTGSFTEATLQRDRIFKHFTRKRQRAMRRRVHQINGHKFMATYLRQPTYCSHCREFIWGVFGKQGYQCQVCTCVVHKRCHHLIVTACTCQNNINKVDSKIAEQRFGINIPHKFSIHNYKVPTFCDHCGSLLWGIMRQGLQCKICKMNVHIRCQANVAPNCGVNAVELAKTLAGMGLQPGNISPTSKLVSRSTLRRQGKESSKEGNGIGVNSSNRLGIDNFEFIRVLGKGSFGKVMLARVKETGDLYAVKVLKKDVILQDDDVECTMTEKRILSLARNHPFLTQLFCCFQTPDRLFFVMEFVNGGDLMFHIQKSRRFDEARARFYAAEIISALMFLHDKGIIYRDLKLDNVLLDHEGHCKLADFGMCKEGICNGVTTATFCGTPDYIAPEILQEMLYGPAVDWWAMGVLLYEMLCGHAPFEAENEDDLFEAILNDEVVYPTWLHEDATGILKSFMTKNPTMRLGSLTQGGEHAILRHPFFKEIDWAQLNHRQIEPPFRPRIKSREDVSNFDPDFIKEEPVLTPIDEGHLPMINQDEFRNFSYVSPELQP
Sequence of Serine/threonine-protein kinase Nek7 (Homo sapiens) (Q8TDX7 whole entry, looked up): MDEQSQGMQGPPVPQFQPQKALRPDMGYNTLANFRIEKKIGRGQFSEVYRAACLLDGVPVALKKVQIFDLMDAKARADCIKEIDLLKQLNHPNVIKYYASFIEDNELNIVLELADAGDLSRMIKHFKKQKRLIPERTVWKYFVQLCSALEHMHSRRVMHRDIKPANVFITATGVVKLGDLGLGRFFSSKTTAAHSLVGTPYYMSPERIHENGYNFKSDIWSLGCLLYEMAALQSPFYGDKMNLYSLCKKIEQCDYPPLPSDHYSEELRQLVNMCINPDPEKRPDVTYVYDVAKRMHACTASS
Sequence of Receptor tyrosine-protein kinase erbB-4 (Homo sapiens) (Q15303 whole entry): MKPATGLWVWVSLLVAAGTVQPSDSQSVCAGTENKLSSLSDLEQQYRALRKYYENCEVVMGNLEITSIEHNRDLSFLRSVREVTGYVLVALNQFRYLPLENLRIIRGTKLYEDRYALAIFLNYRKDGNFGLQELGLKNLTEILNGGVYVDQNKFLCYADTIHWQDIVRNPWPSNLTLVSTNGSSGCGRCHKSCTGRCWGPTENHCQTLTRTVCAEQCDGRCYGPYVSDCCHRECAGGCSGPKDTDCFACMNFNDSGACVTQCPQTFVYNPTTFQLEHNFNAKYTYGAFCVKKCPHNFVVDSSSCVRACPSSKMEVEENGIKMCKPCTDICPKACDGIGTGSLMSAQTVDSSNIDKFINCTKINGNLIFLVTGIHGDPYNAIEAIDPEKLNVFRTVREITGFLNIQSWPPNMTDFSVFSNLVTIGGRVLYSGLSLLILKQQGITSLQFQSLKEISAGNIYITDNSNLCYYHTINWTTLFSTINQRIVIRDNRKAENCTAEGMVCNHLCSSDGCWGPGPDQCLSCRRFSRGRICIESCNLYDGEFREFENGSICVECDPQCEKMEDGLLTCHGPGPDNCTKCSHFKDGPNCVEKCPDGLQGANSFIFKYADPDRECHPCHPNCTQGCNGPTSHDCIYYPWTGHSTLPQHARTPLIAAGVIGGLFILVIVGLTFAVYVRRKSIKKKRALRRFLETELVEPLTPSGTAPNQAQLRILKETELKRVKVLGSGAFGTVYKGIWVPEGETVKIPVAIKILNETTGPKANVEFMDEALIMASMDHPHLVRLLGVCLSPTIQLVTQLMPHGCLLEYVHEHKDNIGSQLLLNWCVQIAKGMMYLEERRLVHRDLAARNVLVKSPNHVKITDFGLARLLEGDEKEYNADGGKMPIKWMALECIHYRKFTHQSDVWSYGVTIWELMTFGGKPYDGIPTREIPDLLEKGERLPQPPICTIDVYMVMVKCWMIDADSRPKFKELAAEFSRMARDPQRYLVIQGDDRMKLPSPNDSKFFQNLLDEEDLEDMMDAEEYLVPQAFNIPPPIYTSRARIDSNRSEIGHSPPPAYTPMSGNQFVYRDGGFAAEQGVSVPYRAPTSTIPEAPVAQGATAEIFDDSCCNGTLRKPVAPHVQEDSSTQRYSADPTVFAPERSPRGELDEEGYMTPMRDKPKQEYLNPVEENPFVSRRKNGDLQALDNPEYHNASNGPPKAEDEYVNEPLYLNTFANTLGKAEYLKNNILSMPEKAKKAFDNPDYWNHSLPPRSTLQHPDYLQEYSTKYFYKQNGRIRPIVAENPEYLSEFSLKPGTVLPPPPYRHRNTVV
Sequence of Serine/threonine-protein kinase B-raf (Homo sapiens) (P15056 whole entry): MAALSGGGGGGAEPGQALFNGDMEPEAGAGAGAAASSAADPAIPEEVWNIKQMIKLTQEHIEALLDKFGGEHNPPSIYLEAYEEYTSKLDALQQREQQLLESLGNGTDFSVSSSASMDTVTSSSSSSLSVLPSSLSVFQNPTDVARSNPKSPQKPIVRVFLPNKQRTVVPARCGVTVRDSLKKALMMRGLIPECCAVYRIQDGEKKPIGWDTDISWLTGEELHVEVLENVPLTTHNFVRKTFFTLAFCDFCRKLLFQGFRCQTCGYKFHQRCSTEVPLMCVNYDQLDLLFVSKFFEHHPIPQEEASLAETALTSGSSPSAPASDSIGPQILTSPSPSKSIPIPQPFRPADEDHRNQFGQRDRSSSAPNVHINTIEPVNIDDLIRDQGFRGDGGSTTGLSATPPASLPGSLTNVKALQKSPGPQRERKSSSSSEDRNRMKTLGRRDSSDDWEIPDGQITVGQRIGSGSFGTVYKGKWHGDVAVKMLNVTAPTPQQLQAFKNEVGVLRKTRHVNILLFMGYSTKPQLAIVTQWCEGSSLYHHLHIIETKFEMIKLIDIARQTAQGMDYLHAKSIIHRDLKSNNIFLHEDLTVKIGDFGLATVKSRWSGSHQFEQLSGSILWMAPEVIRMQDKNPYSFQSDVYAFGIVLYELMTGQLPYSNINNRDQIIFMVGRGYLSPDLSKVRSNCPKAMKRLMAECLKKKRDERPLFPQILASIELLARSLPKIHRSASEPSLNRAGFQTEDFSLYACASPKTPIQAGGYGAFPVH

In the case of `CC#CC(=O)N1CCC[C@H]1c1nc(-c2ccc(C(=O)Nc3ccccn3)cc2)c2c(N)nccn12` [ACALABRUTINIB], the Activity came out at 90% in assay [1]; 4.3% in assay [2]; 73% in assay [3]; 76% in assay [4]; 80% in [5]; 76% in assay [6]. In addition, the Activity in [7] amounted to 94%; in [8], 64%; in [9] it was 84%; in assay [10], 87%; in assay [11] it was 83%; in [12], 86%. The Activity in assay [13] is 100%. Further, the result in the assay on Splenocyte was Active.
